Target: human ΔF508–CFTR (Homo sapiens, UniProt P13569, DEL508-508)
Test: ΔF508–CFTR corrector activity assay
Type: cell-based
Details: for Corrector activity (in words): ΔF508–CFTR FRT cells; for Vmax higher than benchmark bithiazole corr4a: difference to corr4a (475 μM/s); for Increase of Vmax compared to benchmark bithiazole corr4a: relative to corr4a
Summary of the method: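 FRT cells stably coexpressing human ΔF508–CFTR and YFP-H148Q/I152L were grown 24 h at 37 °C, then exposed 16–20 h to test compound at various concentrations, with DMSO vehicle and a bithiazole positive control. Cells were PBS-washed and given forskolin (20 μM) plus genistein (50 μM) for 20 min. Fluorescence (ex 500, em 535 nm) was recorded 2 s before and 12 s after adding iodide-for-chloride PBS. Initial rate came from an exponential fit, normalized to initial fluorescence. Vmax came from Hill fitting of concentration–activity data.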

For `COc1ccc(Cl)cc1Nc1nc2c(s1)CCCc1nc(N)sc1-2` [7a, N8-(5-Chloro-2-methoxyphenyl)-5,6-dihydro-4H-cyclohepta[1,2-d:3,4-d′]bis(thiazole)-2,8-diamine], the “Corrector activity (in words)” value was “modest correctors”.

With `COc1ccc(Cl)cc1Nc1nc2c(s1)CCCCc1nc(N)sc1-2` [8a, N9-(5-Chloro-2-methoxyphenyl)-4,5,6,7-tetrahydrocycloocta[1,2-d:3,4-d′]bis(thiazole)-2,9-diamine] the “Corrector activity (in words)” value was “modest correctors”.

`COC(=O)CCC(=O)Nc1nc2c(s1)-c1nc(Nc3cc(Cl)ccc3OC)sc1CCC2` [9e, Methyl 4-((8-((5-chloro-2-methoxyphenyl)amino)-5,6-dihydro-4H-cyclohepta[1,2-d:3,4-d′]bis(thiazole)-2-yl)amino)-4-oxobutanoate] was tested, and the “Vmax higher than benchmark bithiazole corr4a” value was 200 µM/s and the “Increase of Vmax compared to benchmark bithiazole corr4a” value was 1.5 fold.

For `COc1ccc(Cl)cc1Nc1nc2c(s1)CCCCc1nc(NC(=O)C(C)C)sc1-2` [10c, N-(9-((5-Chloro-2-methoxyphenyl)amino)-4,5,6,7-tetrahydrocycloocta [1,2-d:3,4-d′]bis(thiazole)-2-yl)isobutyramide], the “Vmax higher than benchmark bithiazole corr4a” value was 200 µM/s and the “Increase of Vmax compared to benchmark bithiazole corr4a” value was 1.5 fold.

Reference: paper PMC4136667 (Journal of Medicinal Chemistry, 2014)
